Test results: ChEMBL document CHEMBL1649111, “Restoration of susceptibility of intracellular methicillin-resistant Staphylococcus aureus to beta-lactams: comparison of strains, cells, and antibiotics” (Antimicrob Agents Chemother, 2008)
≈ marks a conversion by molar mass, not a printed value.

Key:
Staphylococcus aureus [1] = experiment: Antimicrobial activity against intracellular beta-lactamase negative methicillin-susceptible Staphylococcus aureus ATCC 25923 infected in human keratinocytes assessed as increase in bacterial count from original inoculum at low compound concentration after 24 hrs at pH 7.4; assay type: functional
Outline: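 Primary human skin keratinocytes or Calu-3 bronchial epithelial cells infected with MSSA ATCC 25923 at 5 × 10⁷ to 1 × 10⁸ bacteria/ml, 2 h internalization. Postphagocytosis inoculum 1.5 × 10⁶ to 3.0 × 10⁶ CFU/mg protein. Cloxacillin concentration range for 24 h; CFU/mg protein change vs. inoculum (n = 3). Hill fit gives Emin/Emax; static concentration by graphical interpolation.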

Staphylococcus aureus [2] = experiment: Antimicrobial activity against intracellular hospital acquired methicillin-resistant Staphylococcus aureus ATCC 33591 infected in human keratinocytes assessed as increase in bacterial count from original inoculum at low compound concentration after 24 hrs at pH 7.4; assay type: functional
Outline: (§1)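 Primary human skin keratinocytes or Calu-3 bronchial epithelial cells, given an inoculum of 5 × 10⁷ to 1 × 10⁸ bacteria/ml and 2 h for internalization. Post-phagocytosis load 1.5 × 10⁶ to 3.0 × 10⁶ CFU per mg cell protein. Cloxacillin dose range in mg/liter for 24 h, n = 3. Hill-derived Emin, Emax and EC50; static concentration interpolated.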

Staphylococcus aureus [3] = experiment: Antimicrobial activity against intracellular beta-lactamase negative methicillin-susceptible Staphylococcus aureus ATCC 25923 infected in human Calu3 cells assessed as decrease in bacterial count from original inoculum at high compound concentration after 24 hrs at pH 7.4; assay type: functional, Calu-3; outline: as §1
Staphylococcus aureus [4] = experiment: Antimicrobial activity against intracellular hospital acquired methicillin-resistant Staphylococcus aureus ATCC 33591 infected in human Calu3 cells assessed as decrease in bacterial growth after 24 hrs at pH 7.4; assay type: functional, organism-based; conditions: ATCC 33591, Calu-3, 24 h; outline: as §1
Staphylococcus aureus [5] = experiment: Bacteriostatic activity against intracellular hospital acquired methicillin-resistant Staphylococcus aureus ATCC 33591 infected in human Calu3 cells assessed as decrease in bacterial growth after 24 hrs at pH 7.4; assay type: functional, Calu-3; outline: as §1
Staphylococcus aureus [6] = experiment: Antimicrobial activity against hospital acquired methicillin-resistant Staphylococcus aureus ATCC 33591 infected in human THP-1 cells assessed as decrease in bacterial growth after 24 hrs at pH 7.4; assay type: functional, organism-based; conditions: ATCC 33591, THP-1, 24 h
Staphylococcus aureus [7] = experiment: Antimicrobial activity against hospital acquired methicillin-resistant Staphylococcus aureus ATCC 33591 by broth microdilution method at pH 7.4; assay type: functional
Outline: (§2)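 Minimal inhibitory concentration by broth microdilution at pH 7.4, read in mg/liter. The MRSA genotype was confirmed by mecA PCR, and the SCCmec subgroup was assigned by multiplex PCR.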

Staphylococcus aureus [8] = experiment: Antimicrobial activity against hospital acquired methicillin-resistant Staphylococcus aureus N4120032 obtained from wound infection of patient by broth microdilution method at pH 7.4; assay type: functional; outline: as §2
Staphylococcus aureus [9] = experiment: Antimicrobial activity against Panton-valentine leukocidin positive community acquired methicillin-resistant Staphylococcus aureus N4042228 by broth microdilution method at pH 7.4; assay type: functional; outline: as §2
Staphylococcus aureus [10] = experiment: Antimicrobial activity against hospital acquired methicillin-resistant and vancomycin-intermediate Staphylococcus aureus NRS18 obtained from patient with wound, skin and soft tissue infection by broth microdilution method at pH 7.4; assay type: functional; outline: as §2
Staphylococcus aureus [11] = experiment: Antimicrobial activity against hospital acquired methicillin-resistant and vancomycin-intermediate Staphylococcus aureus VRS2 obtained from patient with wound, skin and soft tissue infection by broth microdilution method at pH 7.4; assay type: functional; outline: as §2
Staphylococcus aureus [12] = experiment: Antimicrobial activity against hospital acquired methicillin-resistant Staphylococcus aureus N4120032 obtained from wound infection of patient by broth microdilution method at pH 5.5; assay type: functional
Staphylococcus aureus [13] = experiment: Antimicrobial activity against Panton-valentine leukocidin positive community acquired methicillin-resistant Staphylococcus aureus N4090440 obtained from wound infection of patient by broth microdilution method at pH 5.5; assay type: functional
Staphylococcus aureus [14] = experiment: Antimicrobial activity against constitutive beta-lactamase negative methicillin-resistant Staphylococcus aureus COL NRS100 infected in human THP-1 cells assessed as increase in bacterial count from original inoculum at low compound concentration after 24 hrs at pH 5.5; assay type: functional
Outline: (§3)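 Bacteria phagocytosed by unactivated human THP-1 macrophages, then incubated 24 h with extracellular antibiotic at about 0.01× to 100× the pH 5.5 broth MIC. CFU per mg cell protein counted against the original inoculum, n = 3. A Hill-equation fit (slope factor 1) gave Emin and Emax, extrapolated to infinitely low and high concentration, and EC50. Static concentration was graphically interpolated.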

Staphylococcus aureus [15] = experiment: (§4) Antimicrobial activity against hospital acquired methicillin-resistant Staphylococcus aureus HMC546 infected in human THP-1 cells assessed as increase in bacterial count from original inoculum at low compound concentration after 24 hrs at pH 5.5; assay type: functional; outline: as §3
Staphylococcus aureus [16] = experiment: as §4, with “methicillin-resistant and vancomycin-intermediate” for “methicillin-resistant”, “NRS126 obtained from bloodstream infection of patient” for “HMC546”; assay type: functional; outline: as §3
Staphylococcus aureus [17] = experiment: Antimicrobial activity against beta-lactamase negative methicillin-susceptible Staphylococcus aureus ATCC 25923 infected in human THP-1 cells assessed as decrease in bacterial count from original inoculum at high compound concentration after 24 hrs at pH 5.5; assay type: functional
Outline: (§5)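 MSSA ATCC 25923 phagocytized by unactivated THP-1 macrophages; extracellular antibiotic from about 0.01× to 100× the broth MIC at pH 5.5, with gentamicin 0.5 mg/liter to block extracellular growth. CFU per mg cell protein counted at 24 h vs. original inoculum (n = 3). A Hill equation (slope factor 1) gives Emin/Emax, extrapolated to infinitely low/high concentration. Static concentration is read by graphical interpolation.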

Staphylococcus aureus [18] = experiment: Antimicrobial activity against hospital acquired methicillin-resistant Staphylococcus aureus N4120032 obtained from wound infection opf patient infected in human THP-1 cells assessed as decrease in bacterial count from original inoculum at high compound concentration after 24 hrs at pH 5.5; assay type: functional; outline: as §3
Staphylococcus aureus [19] = experiment: Antimicrobial activity against hospital acquired methicillin-resistant Staphylococcus aureus N4120210 obtained from urinary tract infection of patient infected in human THP-1 cells assessed as decrease in bacterial count from original inoculum at high compound concentration after 24 hrs at pH 5.5; assay type: functional, Urine; outline: as §3
Staphylococcus aureus [20] = experiment: Antimicrobial activity against hospital acquired methicillin-resistant Staphylococcus aureus ATCC 33591 infected in human THP-1 cells assessed as decrease in bacterial growth after 24 hrs at pH 5.5; assay type: functional, organism-based; conditions: ATCC 33591, THP-1, 24 h; outline: as §3
Staphylococcus aureus [21] = experiment: Antimicrobial activity against hospital acquired methicillin-resistant and vancomycin-intermediate Staphylococcus aureus VRS2 obtained from wound, skin and soft tissue infection of patient infected in human THP-1 cells assessed as decrease in bacterial growth after 24 hrs at pH 5.5; assay type: functional, cell-based; conditions: VRS2, THP-1, 24 h
Outline: (§6)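 Human THP-1 macrophages infected with each S. aureus strain. Cloxacillin added extracellularly at about 0.01× to 100× the broth MIC measured at pH 5.5, with gentamicin 0.5 mg/liter to stop extracellular growth. Incubated 24 h. CFU counted per mg cell protein as change from the post-phagocytosis inoculum, n = 3. Emin, Emax and EC50 from a Hill fit; static concentration by graphical interpolation.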

Staphylococcus aureus [22] = experiment: Bacteriostatic activity against beta-lactamase negative methicillin-susceptible Staphylococcus aureus ATCC 25923 infected in human THP-1 cells assessed as decrease in bacterial growth after 24 hrs at pH 5.5; assay type: functional; outline: as §5
Staphylococcus aureus [23] = experiment: Bacteriostatic activity against hospital acquired methicillin-resistant Staphylococcus aureus N4120032 infected in human THP-1 cells assessed as decrease in bacterial growth after 24 hrs at pH 5.5; assay type: functional; outline: as §6

SMILES: Cc1onc(-c2ccccc2Cl)c1C(=O)N[C@@H]1C(=O)N2[C@@H]1SC(C)(C)[C@@H]2C(=O)O [CLOXACILLIN]
- log10cfu (Staphylococcus aureus [1]): 2.64
- log10cfu (Staphylococcus aureus [2]): 2.06
- log10cfu (Staphylococcus aureus [3]): 0.99
- EC50 (Staphylococcus aureus [4]): 0.39 µg/mL (≈ 0.895 µM)
- Activity (Staphylococcus aureus [5]): 1 mg/L
- EC50 (Staphylococcus aureus [6]): 0.26 µg/mL (≈ 0.596 µM)
- MIC (Staphylococcus aureus [7]): 16 µg/mL (≈ 36.7 µM)
- MIC (Staphylococcus aureus [8]): 1 µg/mL (≈ 2.29 µM)
- MIC (Staphylococcus aureus [9]): 0.5 µg/mL (≈ 1.15 µM)
- MIC (Staphylococcus aureus [10]): 8 µg/mL (≈ 18.4 µM)
- MIC (Staphylococcus aureus [11]): 32 µg/mL (≈ 73.4 µM)
- MIC (Staphylococcus aureus [12]): 0.06 µg/mL (≈ 0.138 µM)
- MIC (Staphylococcus aureus [13]): 0.03 µg/mL (≈ 0.0688 µM)
- log10cfu (Staphylococcus aureus [14]): 2.42
- log10cfu (Staphylococcus aureus [15]): 2.06
- log10cfu (Staphylococcus aureus [16]): 2.76
- log10cfu (Staphylococcus aureus [17]): 0.77
- log10cfu (Staphylococcus aureus [18]): 0.74
- log10cfu (Staphylococcus aureus [19]): 0.63
- EC50 (Staphylococcus aureus [20]): 4.25 ×MIC
- EC50 (Staphylococcus aureus [21]): 3.63 ×MIC
- Activity (Staphylococcus aureus [22]): 11 ×MIC
- Activity (Staphylococcus aureus [23]): 33.1 ×MIC
